# Laboratory results taken from paper PMC7276679 (Acta Pharmaceutica Sinica. B, 2019).
# Format: in vivo, Sprague-Dawley rats
# Settings: 5 mg/kg p.o.
# How it was run: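 8-week-old male WT and CRISPR/Cas9 Slco1b2 KO SD rats, fasted 12 h, given the OATP1B2 probe substrate as a CMC-Na suspension intragastrically. Plasma underwent ethyl acetate liquid–liquid extraction with mebendazole internal standard, then positive-ESI LC–MS/MS. Parameters were derived by non-compartmental analysis.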
smiles,measurement,setting,value
"O=C(O)C[C@H](O)C[C@H](O)/C=C/c1c(C2CC2)nc2ccccc2c1-c1ccc(F)cc1 [pitavastatin, Pitavastatin]",decrease of CL/F in KO rats compared with WT rats,KO vs WT rats,38.5%
same,decrease of Vd/F in KO rats compared with WT rats,KO vs WT rats,39.8%
same,increase of AUC0–24 h in KO rats compared with WT rats,KO vs WT rats,68.8%
same,increase of AUC0–inf in KO rats compared with WT rats,KO vs WT rats,68.8%
same,AUC(0-inf),"male, Sprague-Dawley, rat, plasma, po, 5 mg/kg, AUC0–inf, Slco1b2 KO male rats, mean ± SD, n = 6",3440 ± 1050 ng·h/mL
same,AUC(0-t),"male, Sprague-Dawley, rat, plasma, po, 5 mg/kg, AUC0–t, Slco1b2 KO male rats, mean ± SD, n = 6",3410 ± 1040 ng·h/mL
same,CL/F,"male, Sprague-Dawley, rat, plasma, po, 5 mg/kg, CL/F, Slco1b2 KO male rats, mean ± SD, n = 6",26 mL/min/kg
same,Cmax,"male, Sprague-Dawley, rat, plasma, po, 5 mg/kg, Cmax, Slco1b2 KO male rats, mean ± SD, n = 6",1000 ± 336 ng/mL
same,MRT last,"male, Sprague-Dawley, rat, plasma, po, 5 mg/kg, MRT0–t, Slco1b2 KO male rats, mean ± SD, n = 6",3.65 ± 0.89 h
same,Tmax,"male, Sprague-Dawley, rat, plasma, po, 5 mg/kg, Tmax, Slco1b2 KO male rats, mean ± SD, n = 6",2.08 ± 0.97 h
same,Vd/F,"male, Sprague-Dawley, rat, plasma, po, 5 mg/kg, Vd/F, Slco1b2 KO male rats, mean ± SD, n = 6",6.58 ± 1.9 L/kg
same,half-life,"male, Sprague-Dawley, rat, plasma, po, 5 mg/kg, t1/2, Slco1b2 KO male rats, mean ± SD, n = 6",2.92 ± 0.43 h
